{
  "source": "ChEMBL document CHEMBL1158803",
  "about": "“Xanthone and sesquiterpene derivatives from the fruits of Garcinia scortechinii” (2005)",
  "data": [
    {"system": "Staphylococcus aureus", "test": "Antibacterial activity against methicillin-resistant Staphylococcus aureus after 18 hrs by agar microdilution method", "format": "functional", "in_short": "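Agar microdilution; compounds in DMSO, serial 2-fold dilutions mixed 1:100 into melted Mueller-Hinton agar, final 128 to 0.03 µg/mL. Clinical MRSA isolate (Songklanakarin Hospital) inoculum spotted on agar wells, incubated 35 °C for 18 h. MIC taken as lowest concentration inhibiting visible growth. Vancomycin positive control; DMSO-agar growth control.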", "units": {"MIC": "µM"}, "values": [
      {"smiles": "CC(C)=CCc1c2c(c3oc4c(C(C)(C)O)cc(O)cc4c(=O)c3c1O)C(C)(C)[C@@H](C)O2", "note": "[SCORTECHINONE U]", "MIC": "> 292"},
      {"smiles": "COC1Cc2c(oc3c(CC=C(C)C)c4c(c(O)c3c2=O)C(C)(C)C(C)O4)C2=C1[C@@](C/C=C(\\C)C(=O)O)(C(=O)O)OC2(C)C", "note": "(stereo partly specified) [SCORTECHINONE X]", "MIC": "> 210"},
      {"smiles": "COc1cc2c(=O)c3c(O)c4c(c(CC=C(C)C)c3oc2c2c1[C@@](C/C=C(\\C)C(=O)O)(C(=O)O)OC2(C)C)OC(C)C4(C)C", "note": "(stereo partly specified) [SCORTECHINONE W]", "MIC": 52.8},
      {"smiles": "C=C(C)C(O)Cc1c(O)c2c(c3c1O[C@H](C)C3(C)C)O[C@@]13C(=C[C@@]4(OC)C[C@@H]1C(C)(C)O[C@]3(C/C=C(/C)C(=O)O)C4=O)C2=O", "note": "(stereo partly specified) [SCORTECHINONE R]", "MIC": "> 210"},
      {"smiles": "CO[C@H]1[C@@H]2C(=O)c3c(O)c(CC=C(C)C)c4c(c3O[C@]23[C@@H]2C[C@@]1(OC)C(=O)[C@@]3(C/C=C(/C)C(=O)O)OC2(C)C)C(C)(C)[C@@H](C)O4", "note": "[SCORTECHINONE I]", "MIC": 12.8},
      {"smiles": "COc1cc2c(=O)c3c(O)c(CC=C(C)C)c4c(c3oc2c2c1[C@@](C/C=C(\\C)C(=O)O)(C(=O)O)OC2(C)C)C(C)(C)[C@@H](C)O4", "note": "[SCORTECHINONE V]", "MIC": 106},
      {"smiles": "C=C(C)C(O)Cc1c(O)c2c(c3c1O[C@H](C)C3(C)C)O[C@@]13[C@@H]4C[C@@](OC)(C(=O)[C@@]1(C/C=C(/C)C(=O)O)OC4(C)C)[C@@H](OC)[C@@H]3C2=O", "note": "(stereo partly specified) [SCORTECHINONE S]", "MIC": 100},
      {"smiles": "CO[C@]12C=C3C(=O)c4c(O)c(CC=C(C)C)c5c(c4O[C@]34[C@H](C1)C(C)(C)O[C@]4(C/C=C(/C)C(=O)O)C2=O)C(C)(C)[C@H](C)O5", "note": "[SCORTECHINONE B]", "MIC": 3.38},
      {"smiles": "CN[C@H](CC(C)C)C(=O)N[C@H]1C(=O)N[C@@H](CC(N)=O)C(=O)N[C@H]2C(=O)N[C@H]3C(=O)N[C@H](C(=O)N[C@H](C(=O)O)c4cc(O)cc(O)c4-c4cc3ccc4O)[C@H](O)c3ccc(c(Cl)c3)Oc3cc2cc(c3O[C@@H]2O[C@H](CO)[C@@H](O)[C@H](O)[C@H]2O[C@H]2C[C@](C)(N)[C@H](O)[C@H](C)O2)Oc2ccc(cc2Cl)[C@H]1O", "note": "[VANCOMYCIN]", "MIC": 1.38},
      {"smiles": "CO[C@]12C=C3C(=O)c4c(O)c(CC=C(C)C)c5c(c4O[C@]34[C@H](C1)[C@](C)(CO)O[C@]4(CC=C(C)C)C2=O)C(C)(C)[C@@H](C)O5", "MIC": "> 221"},
      {"smiles": "CO[C@H]1[C@@H]2C(=O)c3c(O)c(CC=C(C)C)c4c(c3O[C@]23[C@@H]2C[C@@]1(OC)C(=O)[C@@]3(C/C=C(\\C)C=O)OC2(C)C)C(C)(C)[C@@H](C)O4", "note": "[SCORTECHINONE T]", "MIC": "> 105"}
    ]}
  ]
}
